Experimental data as given in paper PMC3576184 (Oncology Letters, 2012).
“Also recorded” adds a separate entry of the source. Marks after values point to notes of the source that are not given here.

Tests used:
[1] = test system: vascular smooth muscle cells; conditions: via inhibition of Ras/MAPK signal pathway; cited from earlier work
rat neutrophils = conditions: through suppression of Akt and PLD activation; cited from earlier work
WEHI-3 cell allograft = assay: BALB/c mouse WEHI-3 allograft leukemia model; type: in vivo, BALB/c mice
Method in brief: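 30 BALB/c mice (6 weeks, 22–25 g) in five groups: 2-glycofurol vehicle; 1×10^7 WEHI-3 cells i.v.; test compound 100 mg/kg/day i.v. for 7 days; cells plus compound; or cells, then compound for 7 days. Weighed every 7 days; killed with CO2 at day 28, spleen and liver weighed. Blood leukocytes were red-cell-lysed, stained, and read by flow cytometry for surface markers including CD11b and CD45.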

WEHI-3 cells = assay: MTT viability assay in WEHI-3 cells; type: cell-based, murine
Method in brief: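 WEHI-3 murine myelomonocytic cells were grown in RPMI-1640 with 10% FBS, 2 mM L-glutamine, penicillin and streptomycin at 37°C, 5% CO2. About 2×10^4 cells/well were plated for 24 h. Test compound in DMSO was added at final 0.78–25 μM, with 0.1% DMSO as control. After 24 h, viability was read by MTT across three separate experiments.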

[2] = Cytotoxicity on normal human PBMCs; type: cell-based; conditions: normal human peripheral blood mononuclear cells (PBMCs)
HL-60 cells = conditions: cited from earlier work
[3] = Safety evaluation in BALB/c mice; type: in vivo; conditions: for BUN (blood urea nitrogen) / Body weight / Liver weight / Spleen weight / sGOT (serum glutamic-oxaloacetic transaminase) / sGPT (serum glutamic-pyruvic transaminase) / ALB (albumin) / LDH (lactate dehydrogenase) / PRO (total protein): mean ± SD, n=6; for ALB (albumin) / LDH (lactate dehydrogenase) / PRO (total protein): blood
Method in brief: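 30 BALB/c mice in five groups received i.v. PBS, 2-glycofurol solvent, or test compound at 5, 50 or 100 mg/kg/day for 7 days. Mice were killed with CO2 at day 7. Body, liver and spleen weights were recorded. Blood was assayed for LDH, albumin, total protein, sGPT, sGOT and BUN. Spleen and liver went to histopathology. Groups were compared with controls by Student's t-test.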

[4] = 100 mg/kg, flow cytometry, vs leukemia group
[5] = 5 mg/kg i.v. once daily for 7 days
[6] = 50 mg/kg i.v. once daily for 7 days
[7] = 100 mg/kg i.v. once daily for 7 days

For `O=Cc1ccccc1OCc1ccccc1` [2-benzyloxybenzaldehyde], the “effect on cell proliferation” value [1] is given as “exhibited antiproliferative effects” and the superoxide anion generation (rat neutrophils) is given as “inhibits superoxide anion generation”.
With `COc1cccc(COc2ccccc2C=O)c1` [CCY-1a-E2, 2-[(3-methoxybenzyl)oxy]benzaldehyde] the “level of CD11b on leukocytes” value (WEHI-3 cell allograft; [4]) was “significantly decreased”, the “level of CD45 on leukocytes” value (WEHI-3 cell allograft; [4]) was “significantly decreased” and the Liver weight (WEHI-3 cell allograft; 100 mg/kg/day i.v. 7 days, day 28) was “significantly different; also recorded: inhibited the spleen and liver growth”. The “body weight vs control mice” value (WEHI-3 cell allograft; CCY-1a-E2 100 mg/kg group (no WEHI-3 cells), i.v. 7 days, up to day 28) was “not significantly decreased”, the “infiltration of immature myeloblastic cells into the splenic red pulp (histopathology)” value (WEHI-3 cell allograft; treated leukemic mice vs untreated leukemia group, data not shown) was “eliminated” and the IC50 (WEHI-3 cells; Mus musculus, WEHI-3, 24 h, read-out: IC50 (cell viability, MTT)) was 5 µM. For the same molecule, the “percentage of viable cells” value (WEHI-3 cells; WEHI-3 cells, 0.78-25 μM, 24 h, MTT) was “decreased the percentage of viable cells in a concentration-dependent manner”, the IC50 [2] was over 20 µM and the apoptosis (HL-60 cells) was “induced cell apoptosis”. For the same molecule, the cell cycle effect (HL-60 cells) was “induced G2/M phase arrest”, the “percentage of viable cells” value (HL-60 cells) was “decreased the percentage of viable cells” and the “BUN (blood urea nitrogen)” value [3, 5] was 30.33 ± 5.02 mg/dL. The Body weight [3, 5] was 28.42±1.13^a g, the Liver weight [3, 5] was 4.42±0.47 g/100 g body weight and the Spleen weight [3, 5] was 0.35±0.06 g/100 g body weight. The “sGOT (serum glutamic-oxaloacetic transaminase)” value [3, 5] was 105.83±22.16 U/l, the “sGPT (serum glutamic-pyruvic transaminase)” value [3, 5] was 41.83±8.94 U/l and the “BUN (blood urea nitrogen)” value [3, 6] was 26.17 ± 2.42 mg/dL. For the same molecule, the Body weight [3, 6] was 28.88±1.52^a g, the Liver weight [3, 6] was 4.18±0.33 g/100 g body weight and the Spleen weight [3, 6] was 0.31±0.06 g/100 g body weight. For the same molecule, the “sGOT (serum glutamic-oxaloacetic transaminase)” value [3, 6] was 79.98±26.10 U/l, the “sGPT (serum glutamic-pyruvic transaminase)” value [3, 6] was 43.92±16.02 U/l and the “BUN (blood urea nitrogen)” value [3, 7] was 28.92 ± 2.20 mg/dL. The Body weight [3, 7] was 28.90±0.51^a g, the Liver weight [3, 7] was 4.17±0.26 g/100 g body weight and the Spleen weight [3, 7] was 0.37±0.04 g/100 g body weight. The “sGOT (serum glutamic-oxaloacetic transaminase)” value [3, 7] was 115.12±15.08 U/l, the “sGPT (serum glutamic-pyruvic transaminase)” value [3, 7] was 41.83±10.02 U/l and the “sGPT and sGOT levels vs normal range” value ([3]; 5, 50 and 100 mg/kg i.v. for 7 days) was “within the normal value range”. For the same molecule, the “histopathology of spleen and liver” value ([3]; 5, 50 and 100 mg/kg, vs vehicle-treated controls, data not shown) was “No significant microscopic aberrations”, the “ALB (albumin)” value [3, 5] was 1.58 ± 0.38 g/dL and the “LDH (lactate dehydrogenase)” value [3, 5] was 298.00±62.22 U/l. For the same molecule, the “PRO (total protein)” value [3, 5] was 3.68 ± 0.60 g/dL, the “ALB (albumin)” value [3, 6] was 1.73 ± 0.26 g/dL and the “LDH (lactate dehydrogenase)” value [3, 6] was 244.83±46.99 U/l. The “PRO (total protein)” value [3, 6] was 4.06 ± 0.58 g/dL, the “ALB (albumin)” value [3, 7] was 1.84 ± 0.13 g/dL and the “LDH (lactate dehydrogenase)” value [3, 7] was 270.83±42.09 U/l. For the same molecule, the “PRO (total protein)” value [3, 7] was 4.77 ± 0.46 g/dL.
